Measurements as given in ChEMBL document CHEMBL4513216, “Probing the Open Global Health Chemical Diversity Library for Multistage-Active Starting Points for Next-Generation Antimalarials” (ACS Infect Dis, 2020).

Experiment: Toxicity liver stage against HepG2, at 10uM
Type: cell-based
Parameters: test concentration 10 uM, cell line HepG2-A16-CD81EGFP
Settings: human, HepG2-A16-CD81EGFP cells; read-out: INHIBITION
Outline: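 Uninfected HepG2-A16-CD81EGFP cells, 3 × 10^3 per well, 1536-well, plated on prespotted compound at 10 μM final, parasite-free screening media added to match infected plates; puromycin 10 μM positive, DMSO 0.5% negative; run in parallel with 48 h PbLuc assay at 37 °C, 5% CO2; viability by CellTiter-Glo luminescence, normalized to controls.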

SMILES	cytotoxicity at 10 µM [%]
O=C(Nc1cccc(OCc2cccc(F)c2)c1)C1COCCO1 (configuration not stated)	8.06
CC(C)NC(=O)N[C@H]1C[C@@H](Cc2cc(CN3CCOCC3)on2)C1(C)C	-5.5
COc1cccc2c1ccn2CCNC(=O)C1CCC1	-3.54
O=C(NCC1(O)CCCC1)c1ccc2nsnc2c1	-5.37
CCC(=O)N1CCC2(CC1)CN(C(C)=O)c1ccc(C)cc12	8.82
COc1nn(C)c2c1CCCN(S(=O)(=O)c1ccccc1F)C2	-109
O=C(O)c1ccc2c(c1)C1(CCCCC1)CN2C(=O)c1cccs1	3.01
Cc1cnc(CNC(=O)[C@@H]2CC[C@@H]3[C@@H](CCN3Cc3ccco3)O2)cn1	0.296
Cc1c(C)n(CC(O)CN2CCCCCC2)c2c(Cl)cccc12 (configuration not stated)	-21.9
CCC(=O)Nc1ccc2c(c1)CN(C(=O)c1ccco1)CC2	5.84
Cc1cc(O)c(OCC(=O)/N=c2\[nH]cc(C)s2)cn1	-12.4
c1ccc(OCCNCc2cccs2)nc1	-3.26
COCCNC(=O)c1ccc2c(=O)n3c(nc2c1)CCN(C)CC3	-1.02
CNc1cccc(C2CN(C(=O)c3c[nH]cn3)CCO2)n1 (configuration not stated)	6
O=C(NCC1CC1)Nc1cnc2cc(Cl)ccc2c1O	-0.0788
Cc1nn(C)c(C)c1NC(=O)CNC(c1ccc(F)cc1)C1CCC1 (configuration not stated)	-1.65
CCCC(NC(=O)c1ccccn1)c1nnc2ccccn12 (configuration not stated)	-6.54
CC(C(=O)N(Cc1ccc(F)cc1)CC(F)(F)F)S(C)(=O)=O (configuration not stated)	14.7
CN(CCOc1ccccc1Cl)S(=O)(=O)N1CCOCC1	-3.51
Cc1ncc(CNC(=O)NCC(C)Oc2ccccc2F)s1 (configuration not stated)	-7.16
Cc1ccc(CC(=O)NCC(O)c2cc(Cl)cc(Cl)c2)cn1 (configuration not stated)	-3.69

SMILES	cytotoxicity at 10 µM [%]
CN(Cc1nc2ccccc2n1C)C(=O)CCc1cscn1	-159
Cc1nc(S(=O)(=O)N2CCCCc3ccccc32)cn1C	-2.38
Cc1ncc(C(=O)Nc2cncnc2N(C)C)c(Cl)c1Cl	0.776
CCCc1n[nH]c(C2CN(CC(=O)N(C)Cc3ccco3)CCO2)n1 (configuration not stated)	-4.84
c1nc(-c2nc(C3CCOC3)no2)cs1 (configuration not stated)	6.18
CC(C)N(CC(N)=O)CC(=O)NCCc1c(F)cccc1F	-4.97
CCCN1CCCN(c2ccc(-n3ccc(C)n3)nn2)CC1	-1.2
Cc1cnn(C2CN(c3nc(C)cc(N(C)C)n3)C2)c1	-5.12
Cc1cnc(NC(=O)N2CCOCC2)s1	-1.14
CC(C)N(CC(N)=O)C(=O)c1cnc(-c2ccc3c(c2)OCO3)s1	-5.92
OCC1CCCN1c1cc(NCc2cc3ccccc3o2)ncn1 (configuration not stated)	7.53
CN1CCC(NC(=O)CCCc2cc(Cl)sc2Cl)C1=O (configuration not stated)	-2.46
CCCc1cc(N2CCCC2Cn2nc(C)cc2C)n2ncnc2n1 (configuration not stated)	2.48
COC(=O)c1ccc(N2CCC(N(C)c3ccccc3)CC2)nn1	-4.92
O=C(NCCn1ccnc1)c1cc(F)cc(Br)c1	-1.62
CS(=O)(=O)CCCOc1cccc(-n2ccnc2)c1	5.13
CCN(C(=O)CN1CCCC1c1ccc(OC)cc1)c1ccccc1 (configuration not stated)	-2.25
COc1ccc(Br)cc1CCC(=O)N1CCCC1	-4.2
Cc1nc(-c2ccccc2)sc1CSC(C)C(N)=O (configuration not stated)	-6.55
CCC(C)(C)NC(=O)c1ccc(-c2ccco2)[nH]c1=O	-15.6
CC(C)N(C)CC(=O)NCCc1nc(C(F)(F)F)cs1	5.07

SMILES	cytotoxicity at 10 µM [%]
Cc1ccc(C(CNCc2cnn(C(C)C)c2)N2CCOCC2)s1 (configuration not stated)	-21.3
CCc1nnc(CNCC2CCCN2c2cccnn2)o1 (configuration not stated)	-10.7
COCCN1CCCC2(CCN(c3nccc4ccccc34)C2)C1=O (configuration not stated)	-0.212
CCCn1ncc(C(=O)N2CCC(N3CCCCC3)CC2)c1C	-143
CCc1cc(N2CCN(c3cnccn3)CC2)n2nc(C)c(C)c2n1	6.71
COCC[C@]1(O)CCN(Cc2nc(C)c(C)s2)C[C@H]1C	2.14
CCCc1cc(C(=O)N2CCC3(CCCN(CCOC)C3=O)C2)cs1 (configuration not stated)	-167
N[C@@H]1CCN(Cc2cc(-c3ccccc3OC(F)(F)F)no2)C[C@H]1O	2.42
Cc1ccn(CCNc2ncnc3c2CCN(c2cnccn2)CC3)n1	-1.81
CN(C)C(=O)N1CCN(CCCOc2ccccc2)[C@H]2CS(=O)(=O)C[C@H]21	0.666
Cc1nn(C)c(C)c1CN(Cc1cccn1-c1ccccn1)C(C)C	0.936
O=C1NCCN1CCNCC1(O)CCCN(CCC2CCCCC2)C1=O (configuration not stated)	-1.04
CC[C@@]1(O)CCN(C(=O)CCc2cnn(C)c2)C[C@H]1O	-0.634
O=C(c1cccnc1O)N1CCCC2(C=Cc3ccccc3O2)CC1 (configuration not stated)	9.02
N#Cc1cccc(CN2CCN(C(=O)C3CCC3)[C@@H]3CS(=O)(=O)C[C@@H]32)c1	-3.49
CCn1ccnc1CNc1nccc(-c2c(C)nn(C)c2C)n1	-0.0793
Cc1nn(C)cc1C(=O)N1CCCN(C2Cc3ccccc3C2)CC1	-3.16
Cc1nc2c(C(=O)N[C@H]3C[C@H]4CN(C)CCN4C3)cccc2[nH]1	-7.98
COCC[C@]1(O)CCN(C(=O)c2cnn(C)c2)C[C@H]1C	2.59
CN(Cc1csc(-c2ccccc2)n1)C(=O)CCNS(C)(=O)=O	0.571
CC(C)(C)c1cc(CNC(=O)c2cc(COc3ccccc3)[nH]n2)[nH]n1	8.28

SMILES	cytotoxicity at 10 µM [%]
CC(C)NC(=O)[C@@H]1C[C@@H](N)CN1C(=O)c1cc2c([nH]c1=O)CCCC2	-0.869
Cn1cc(C(=O)N2CCCCC2CCc2ccccc2)cn1 (configuration not stated)	-7.45
CC(C)c1cc(CSCCC(=O)O)no1	-7.52
O=C(CSc1nccc(-c2ccc3c(c2)OCO3)n1)N1CCOCC1	-8.3
Cc1cn(Cc2ccc(F)cc2)nc1N	-8.99
O=C(Cc1ccc2c(c1)CCC2)N1CCN(c2cnccn2)CC1	-2.18
CC(Cn1ccnc1)NC(=O)C1(c2ccc(F)cc2)CCCC1 (configuration not stated)	-9.98
O=C(NCc1cc[nH]n1)NCC(O)c1ccc(F)c(F)c1 (configuration not stated)	-21
Cc1cccc(N2CCN(C(=O)NC(C)c3nncn3C)CC2)c1C (configuration not stated)	-4.41
CCn1ccnc1CN1CCCN(C(=O)COC2CCCC2)CC1	-6.58
COc1ccnc(N2CCN(C(=O)Cc3ccn(C(C)C)n3)CC2)n1	-16.2
CCc1nnc(CN2CCCN(C(=O)c3ccccn3)CC2)o1	-5.56
CCN(C)S(=O)(=O)N(CC)Cc1ccc2c(c1)OCO2	-6.62
O=C(c1ccc2ccccc2n1)N1CCC2(CCN2c2ncccn2)C1 (configuration not stated)	-114
CCc1ccc(CN2CCc3ncnc(-c4cccnc4)c3CC2)o1	12.8
CN(C)CCO[C@H]1CN(Cc2cccc(C#N)c2)[C@@H]2COC[C@H]12	-12.7
O=C(N1CCCO1)[C@@]12CCO[C@@H]1CCN(Cc1ccc(F)cc1)C2	-6.1
CSc1ccc(CNC2CCCc3c2cnn3C)cc1 (configuration not stated)	0.684
Cc1noc(C)c1CN1C(=O)[C@@H]2CC[C@H]1CN(Cc1ccc(Cl)cc1)C2	6.22
